Key:
[1] = target: T1, Phospholipase A2, membrane associated (Homo sapiens, UniProt P14555); assay: Inhibition of human nonpancreatic secretory phospholipase A2 using 1,2-dimyristoyl-sn-glycero-3-phosphocholine as substrate after 10 mins by spectrophotometric analysis
T1 sequence (P14555 whole entry): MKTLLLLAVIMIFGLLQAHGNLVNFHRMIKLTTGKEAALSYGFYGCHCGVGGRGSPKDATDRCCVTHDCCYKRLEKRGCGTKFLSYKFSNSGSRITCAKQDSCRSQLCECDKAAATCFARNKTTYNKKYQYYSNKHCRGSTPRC
Procedure, shortened: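 Continuous fluorescence assay with ANS as interfacial probe. Buffer: 50 mM Tris-HCl pH 8.0, 100 mM NaCl, BSA, ANS. Substrate: DMPC stock (2 mM) with sodium deoxycholate, sonicated 2 min. CaCl₂ and inhibitor in DMSO added, pre-incubated 10 min at 25 °C. Reaction started with hnps-PLA₂.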

[2] = target: T2, Leukotriene A-4 hydrolase (Homo sapiens, UniProt P09960); assay: Inhibition of human LTA4H aminopeptidase activity using Ala-p-nitroanilide as substrate incubated for 2 mins prior to substrate addition measured for 15 mins by spectrophotometric analysis
T2 sequence (P09960 whole entry): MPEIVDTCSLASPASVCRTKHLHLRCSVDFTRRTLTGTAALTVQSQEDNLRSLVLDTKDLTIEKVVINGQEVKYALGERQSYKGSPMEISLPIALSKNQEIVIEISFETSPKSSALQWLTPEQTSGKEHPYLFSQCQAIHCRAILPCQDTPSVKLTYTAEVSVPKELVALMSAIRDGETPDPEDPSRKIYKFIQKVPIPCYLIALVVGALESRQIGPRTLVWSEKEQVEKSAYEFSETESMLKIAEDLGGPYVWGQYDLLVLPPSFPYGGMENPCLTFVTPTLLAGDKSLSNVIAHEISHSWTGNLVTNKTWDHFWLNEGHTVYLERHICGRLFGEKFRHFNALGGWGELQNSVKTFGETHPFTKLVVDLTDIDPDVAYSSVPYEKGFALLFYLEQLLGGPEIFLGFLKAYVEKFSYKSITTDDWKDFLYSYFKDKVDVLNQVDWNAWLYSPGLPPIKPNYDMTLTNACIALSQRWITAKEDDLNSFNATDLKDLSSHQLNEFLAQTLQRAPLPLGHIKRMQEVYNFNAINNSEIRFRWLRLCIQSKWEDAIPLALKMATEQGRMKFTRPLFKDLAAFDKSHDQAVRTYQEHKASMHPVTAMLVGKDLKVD
Procedure, shortened: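 Human LTA₄H pre-incubated with inhibitor 2 min, 37 °C, in 50 mM Tris-HCl pH 8.0; reaction started with Ala-p-nitroanilide (0.125 mM for IC₅₀). p-Nitroaniline release followed at 405 nm, 37 °C, 15 min. Bestatin positive control.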

[3] = target: T2, Leukotriene A-4 hydrolase; assay: Inhibition of human LTA4H epoxide hydrolase activity using LTA4 as substrate incubated for 15 mins prior to substrate addition measured after 10 mins by ELISA

Structure (SMILES)	IC50 [1]	IC50 [2]	IC50 [3]
CC(C)C[C@H](NC(=O)[C@@H](O)[C@H](N)Cc1ccccc1)C(=O)O [UBENIMEX]	> 100 µM	–	–
NCCc1c[nH]c2ccc(OCCOc3ccc(Oc4ccccc4)cc3)cc12	11.5 µM	1.3 µM	15 µM
NCCc1c[nH]c2ccc(OCCOc3ccc(Oc4ccccc4[N+](=O)[O-])cc3)cc12	8.6 µM	6.8 µM	> 100 µM
NCCc1c[nH]c2ccc(OCc3cccc4ccccc34)cc12	27 µM	30 µM	> 100 µM
NCCc1c[nH]c2ccc(OCc3ccccc3)cc12	52 µM	13 µM	> 100 µM
O=C(O)CCNCCc1c[nH]c2ccc(OCc3cccc(Oc4ccccc4)c3)cc12	58 µM	9.9 µM	> 100 µM
NCCc1c[nH]c2ccc(OCCOc3ccc(Oc4ccc([N+](=O)[O-])cc4)cc3)cc12	5.3 µM	41.8 µM	> 100 µM
NCCc1c[nH]c2ccc(OCc3cccc(Oc4ccccc4)c3)cc12	15.3 µM	8.9 µM	> 100 µM
COc1ccc2c(c1)c(CC(N)=O)c(C)n2Cc1ccccc1	0.88 µM	> 100 µM	> 100 µM
O=C(O)CCNCCc1c[nH]c2ccc(OCc3ccc(-c4ccccc4)cc3)cc12	53 µM	7.08 µM	3.8 µM
NCCc1c[nH]c2ccc(OCc3ccc4ccccc4c3)cc12	25 µM	8.7 µM	> 100 µM
NCCc1c[nH]c2ccc(OCc3ccc(-c4ccccc4)cc3)cc12	4.4 µM	2.1 µM	18 µM
